Dynein transport – dynein cargo transport inhibition; AID 1381; z-score, hits read low; actives 0.47% (n = 220,000); 3617.4 mouse cells, GR-EGFP nuclear translocation imaging; test concentration mostly 20 µM; stimulated with dexamethasone, 1 µM; active compounds read low;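 active = plate z-score of nuclear minus cytoplasmic receptor signal below a set negative limit, without overly bright fluorescence or cell loss, cut at about -3.5 in these data, passing the limit was not always enough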;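 also: z-score of nuclear minus cytoplasmic ring GR-EGFP intensity difference per well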
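Also added: dexamethasone, 1.0 µM final. Medium: tet-free, stripped-serum medium. Detection: fixed, Hoechst-stained cells imaged at 10x for EGFP. Read-out: nuclear-to-cytoplasmic GR-EGFP distribution per well. Times: induction 48 h, compound 1 h, agonist 30 min.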
Autophagy HCS – modulators of autophagy | MEF GFP-LC3 puncta imaging; test concentration mostly 10 µM | calls only at 10 µM (by protocol) | actives 0.98% (n = 190,000) | AID 463193;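 active = percentage of spot-positive cells more than 3 SD above its plate mean, without a fluorescence outlier flag or 80% toxicity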
ROMK primary – human ROMK K+ channel modulation, primary screen; Tet-inducible ROMK, thallium flux fluorescence; actives lie on both sides; P48048; actives 2% (n = 130,000); B-score at 10 µM;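 active = signal ratio slope over the read window, or its plate-corrected B-score, at least 3 SD from the plate mean, either direction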;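 also: B-score of the F/F0 ratio slope over 7 to 12 s after thallium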
Target sequence (P48048 whole entry, looked up): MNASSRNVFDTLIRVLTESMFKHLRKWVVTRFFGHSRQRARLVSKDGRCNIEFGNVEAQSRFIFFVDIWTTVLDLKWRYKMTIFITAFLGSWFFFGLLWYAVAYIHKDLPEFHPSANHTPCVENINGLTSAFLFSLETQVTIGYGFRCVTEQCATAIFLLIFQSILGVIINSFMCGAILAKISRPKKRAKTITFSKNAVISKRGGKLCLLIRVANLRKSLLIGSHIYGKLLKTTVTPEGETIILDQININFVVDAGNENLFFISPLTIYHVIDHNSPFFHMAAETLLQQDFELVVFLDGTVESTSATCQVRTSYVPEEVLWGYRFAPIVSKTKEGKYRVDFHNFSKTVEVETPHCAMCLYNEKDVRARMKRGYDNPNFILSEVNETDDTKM
DTT redox prof – compounds producing H2O2 with reducing agent – biochemical, NIH compound library profiling, artefact control for MLSCN library redox annotation, primary screen; DTT-dependent redox cycling H2O2, phenol red/HRP absorbance; 100% = 100 µM peroxide control, 0% = buffer; activation, % at 10 µM; actives 0.03% (n = 200,000); AID 878;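 active = activation of at least 50% relative to the plate's high and low controls in the primary single-dose screen; inactive = activation below 50%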;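 also: compound incubated with DTT at 0.8 mM final as the reducing agent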
Cl transport mod – modulates chloride dependent transport by human KCC2. Q9H2X9. KCC2 cells, thallium flux FluoZin-2 fluorescence. B-score of Tl+ flux slope (higher = more flux/activation; lower = inhibition) at 10 µM. actives 2.2% (n = 190,000). AID 1456;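 active = thallium flux slope and its plate-corrected score both differing from the plate sample mean at a set confidence after two filtering rounds, in either direction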;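 also: slope of fluorescence scaled to starting intensity during 10 to 20 s after thallium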
Large screens that a line does not name were inactive. This is a sample that favours compounds with a hit; in the whole collection about 4.1% have one here.

FC(F)(F)c1cccc(NC(=S)Nc2ccc(Cl)cc2Cl)c1	Cl transport mod 4.5 (no result: ROMK primary)
Cc1nn(C)cc1C1Nc2ccccc2C(=O)N1O (stereo unspecified)	none (no result: ROMK primary)
O=C(NNC(=O)c1ccccn1)c1cccc([N+](=O)[O-])c1	none
C=CCn1c(SCC(=O)Nc2cc(C)on2)nc2sc3c(c2c1=O)CCCC3	none
CCNC(=S)N/N=C1\C(=O)c2cccc3cccc1c23	Cl transport mod 24
CC1=NN(c2cccc(C(=O)O)c2)C(=O)/C1=C\C=C\c1ccco1	Dynein transport -4.61
COc1ccc(CN(CCC#N)C(=S)NC(=O)c2ccccc2)cc1	Cl transport mod 17
CCOc1ccccc1NC(=O)C1CCN(C(=O)Cc2ccccc2)CC1	none
Oc1ccccc1CN1CCCN(Cc2ccccc2O)C1	Autophagy HCS active (no result: ROMK primary)
CCOC(=O)c1c(NC(=O)/C=C/C(=O)O)sc(C)c1-c1ccc(C(C)(C)C)cc1	none
Cc1onc(-c2ccccc2)c1C(=O)N/N=C/c1cccs1	none (no result: Autophagy HCS, ROMK primary, DTT redox prof)
O=C(CN1CCCCC1)Nc1ccccc1Oc1ccccc1	none (no result: Autophagy HCS, ROMK primary, DTT redox prof)
COc1ccc2cc3cc(C(=O)Nc4ccccc4N4CCN(C)CC4)oc3nc2c1	Autophagy HCS active (no result: ROMK primary, Cl transport mod)
Cc1ccc(NC(=O)CSCc2n[nH]c(=O)[nH]2)c(Br)c1	none
Cc1ccc(C2=NN(C(=O)c3cccs3)C(c3ccccc3O)C2)cc1 (stereo unspecified)	Autophagy HCS active
COc1ccc2c(c1)NC(c1cc(Cl)cc(Cl)c1O)c1cccn1-2 (stereo unspecified)	Autophagy HCS active
O=C(Nc1ccccc1)c1sc(N2CCOCC2)nc1-c1ccccc1	none (no result: ROMK primary)
CCc1sc2nc(SCC(=O)Nc3cc(C)on3)n(-c3cccc(OC)c3)c(=O)c2c1C	Autophagy HCS active (no result: ROMK primary)
CCN(C(=O)CSc1nnc(C)n1Cc1ccccc1)C1CCS(=O)(=O)C1 (stereo unspecified)	Autophagy HCS active
Cc1nn(-c2ccc([N+](=O)[O-])cc2)c2c1C(c1cccc(Br)c1)N1C(=N2)C(=O)Nc2ccccc21 (stereo unspecified)	Autophagy HCS active
NC(=O)c1ccsc1NC(=O)c1coc2ccccc2c1=O	none
O=C(c1ccc(F)cc1)N1CCN2C(=O)c3ccccc3C12c1ccc(Cl)cc1 (stereo unspecified)	none
Cc1ccc(NCc2n[nH]c(=S)n2Cc2ccccc2)cc1Cl	none (no result: ROMK primary)
COc1cccc(C(=O)N/N=C(/c2ccccc2)c2ccccn2)c1	Autophagy HCS active (no result: ROMK primary)
O=C(NNC(=S)Nc1ccc(Cl)c(Cl)c1)c1cccc([N+](=O)[O-])c1	ROMK primary 3, Cl transport mod -5.4 (no result: Autophagy HCS, DTT redox prof)
CC(=O)N/C(=C\c1ccc(Br)s1)C(=O)O	none
CCOC(=O)c1sc(-c2ccc(C(F)(F)F)cc2)nc1O	none (no result: Autophagy HCS, ROMK primary, DTT redox prof)
COC(=O)CNC(=O)Cn1ccc2ccccc2c1=O	none (no result: ROMK primary)
CCNC(=O)c1ccc(C23CC4CC(CC(C4)C2)C3)o1	none
O=C(N/N=C/c1cccc([N+](=O)[O-])c1)C1CC(=O)N(c2ccc(F)cc2)C1 (stereo unspecified)	none
Cc1cc(NC(=O)/C(C#N)=C/c2ccc(-c3ccc(SC(F)F)cc3)o2)n(-c2ccccc2)n1	Autophagy HCS active (no result: ROMK primary)
CC(C)c1ccc(/C=C2\Oc3c(ccc(O)c3CN3CCN(C)CC3)C2=O)cc1	ROMK primary -6.6
CCCNC(=O)NS(=O)(=O)c1ccc(Cl)cc1	none (no result: ROMK primary)
Cc1ccc(NC(=S)NC(=O)c2sc3ccccc3c2Cl)c(C(=O)O)c1	ROMK primary 4.5, Cl transport mod 60
CCOC(=O)c1c(-c2ccc(C)o2)csc1NC(=O)CN1CCN(CC)CC1	none
CCOc1ccc(CC(=O)NNC(=S)NCCc2ccccc2)cc1	none
COc1cc(C=O)ccc1Oc1nc(Nc2ccc(F)cc2F)nc(N2CCOCC2)n1	none
CC(C)c1ccccc1NC(=O)COC(=O)c1ccc(Cl)c(S(=O)(=O)N2CCCCCC2)c1	none
Cc1cc(C(=O)C(=O)O)c(C)n1-c1ccc(Cl)c(Cl)c1	none
CCc1ccc2c(c1)cc(CN(C(=S)Nc1ccc(Cl)cc1)C1CC1)c1nnnn12	Autophagy HCS active (no result: Dynein transport, ROMK primary)
Cc1ccc(C(=O)Nc2ccc3c(c2)OCO3)cc1	none
CCNC(=S)N/N=C1\CCCCc2ccccc21	Cl transport mod 6.6 (no result: ROMK primary)

Screening results deposited in PubChem by several laboratories.
